The subject of test [1] is PBMC. As to the kind of experiment: Immunomodulatory activity in human PBMC assessed as induction of IP10 after 24 hrs. It is filed as functional, cell-based. In short, it runs like this:
(§1)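 Human PBMCs plated at 5 × 10^6 cells/mL; compounds dissolved in PBS added at various concentrations, 37 °C for 24 h. Supernatant cytokines/chemokines quantified with human Luminex multiplex kit.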

For test [2], the system named is PBMC. As to the kind of experiment: Immunomodulatory activity in human PBMC assessed as induction of IL12 after 24 hrs. It is filed as functional, cell-based. In short, it runs like this: as §1
In test [3] the test system is PBMC. As to the kind of experiment: Immunomodulatory activity in human PBMC assessed as induction of MIP1alpha after 24 hrs. It is filed as functional, cell-based. In short, it runs like this:
as §1

Test [4] relates to Mus musculus. Kind of test: Immunomodulatory activity in TLR7 knockout C57BL/6 mouse assessed as induction of IL12 release at 10 mg/kg, sc after 2 hrs by ELISA. It is filed as functional, organism-based. The arrangement: dose 10 mg/kg. In short, it runs like this: (§2)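 Male 8-week-old TLR9-/-, TLR7-/- or MyD88-/- mice on C57BL/6 background, n=3; single subcutaneous 10 mg/kg dose. Blood collected 2 h later by retro-orbital bleeding; serum IL-12 by ELISA.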

In test [5] the test system is PBMC. As to the kind of experiment: Immunomodulatory activity in human PBMC assessed as induction of IL6 after 24 hrs. It counts as functional, cell-based. In short, it runs like this:
as §1

Test [6] has as its system Mus musculus. Kind of test: Immunomodulatory activity in wild-type C57BL/6 mouse assessed as induction of IL12 release at 10 mg/kg, sc after 2 hrs by ELISA. It is filed as functional, organism-based. Also noted: dose 10 mg/kg. In short, it runs like this:
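Female C57BL/6 wild-type mice, 5–8 weeks old, n=3; compounds given subcutaneously at 10 or 25 mg/kg. Retro-orbital blood at 2 h; serum cytokines by mouse Luminex multiplex or IL-12 ELISA.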
In general terms: ELISA stands for enzyme-linked immunosorbent assay.

Test [7] deals with PBMC. Kind of test: Immunomodulatory activity in human PBMC assessed as induction of IL1-beta after 24 hrs. It is filed as functional, cell-based. In short, it runs like this:
as §1

Test [8] has as its system Mus musculus. As to the kind of experiment: Immunomodulatory activity in TLR9 knockout C57BL/6 mouse assessed as induction of IL12 release at 10 mg/kg, sc after 2 hrs by ELISA. It is filed as functional, organism-based. The arrangement: dose 10 mg/kg. In short, it runs like this:
as §2

Active and inactive are the calls of the source. The calls are words filed in the database; no cut-off is given here.

Take `Nc1ccn([C@@H]2O[C@H](COP(=O)(S)O[C@H]3[C@@H](O)[C@H](n4cnc5c(N)ncnc54)O[C@@H]3CO)[C@@H](OP(=O)(S)OC[C@H]3O[C@@H](n4ccc(=O)[nH]c4=O)[C@H](O)[C@@H]3OP(=O)(S)OC[C@H]3O[C@@H](n4ccc5c(=O)[nH]c(N)nc54)[C@H](O)[C@@H]3OP(=O)(S)OC[C@H]3O[C@@H](n4ccc(N)nc4=O)[C@H](O)[C@@H]3OP(=O)(S)OC[C@H]3O[C@@H](n4ccc5c(=O)[nH]c(N)nc54)[C@H](O)[C@@H]3OP(=O)(S)OC[C@H]3O[C@@H](n4cnc5c(N)ncnc54)[C@H](O)[C@@H]3OP(=O)(S)OC[C@H]3O[C@@H](n4ccc5c(=O)[nH]c(N)nc54)[C@H](O)[C@@H]3OP(=O)(S)OC[C@H]3O[C@@H](n4ccc(N)nc4=O)[C@H](O)[C@@H]3OP(=O)(S)OC[C@H]3O[C@@H](n4ccc(=O)[nH]c4=O)[C@H](O)[C@@H]3OP(=O)(S)OC[C@H]3O[C@@H](n4ccc(=O)[nH]c4=O)[C@H](O)[C@@H]3OP(=O)(S)OCC(O)COP(=O)(S)O[C@H]3[C@@H](O)[C@H](n4ccc(=O)[nH]c4=O)O[C@@H]3COP(=O)(S)O[C@H]3[C@@H](O)[C@H](n4ccc(=O)[nH]c4=O)O[C@@H]3COP(=O)(S)O[C@H]3[C@@H](O)[C@H](n4ccc(N)nc4=O)O[C@@H]3COP(=O)(S)O[C@H]3[C@@H](O)[C@H](n4ccc5c(=O)[nH]c(N)nc54)O[C@@H]3COP(=O)(S)O[C@H]3[C@@H](O)[C@H](n4cnc5c(N)ncnc54)O[C@@H]3COP(=O)(S)O[C@H]3[C@@H](O)[C@H](n4ccc5c(=O)[nH]c(N)nc54)O[C@@H]3COP(=O)(S)O[C@H]3[C@@H](O)[C@H](n4ccc(N)nc4=O)O[C@@H]3COP(=O)(S)O[C@H]3[C@@H](O)[C@H](n4ccc5c(=O)[nH]c(N)nc54)O[C@@H]3COP(=O)(S)O[C@H]3[C@@H](O)[C@H](n4ccc(=O)[nH]c4=O)O[C@@H]3COP(=O)(S)O[C@H]3[C@@H](O)[C@H](n4ccc(N)nc4=O)O[C@@H]3COP(=O)(S)O[C@H]3[C@@H](O)[C@H](n4cnc5c(N)ncnc54)O[C@@H]3CO)[C@H]2O)c(=O)n1` (stereo partly drawn): the Activity result in test [1], in test [2], in test [3], in test [5] and in test [7] was “Dose-dependent effect” each time. The result in test [4] was inactive. The outcome in test [6] and in test [8] was Active.

The values are drawn from ChEMBL document CHEMBL1154352, “Toll-like receptor 7 selective synthetic oligoribonucleotide agonists: synthesis and structure-activity relationship studies” (J Med Chem, 2009).
